In ChEMBL document CHEMBL4400576, “Identification of Pyrazolo[1,5-a]pyridine-3-carboxamide Diaryl Derivatives as Drug Resistant Antituberculosis Agents” (ACS Med Chem Lett, 2019):
In brackets after ≈: the same amount, converted by molar mass.

How the values were obtained:
[1] = test system: Mycobacterium tuberculosis; experiment: Antibacterial activity against Mycobacterium tuberculosis H37Rv after 7 days by microplate alamar blue assay; assay type: functional; settings: 168 h
Summary of the method: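 MIC against H37Rv by MABA. Primary screen run at 0.02 to 5 μg/mL. Compounds retested at 0.002 to 0.5 μg/mL.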

[2] = test system: Vero; experiment: Cytotoxicity against African green monkey Vero cells measured after 72 hrs by CellTiter 96 aqueous non-radioactive cell proliferation assay; assay type: cell-based; settings: Chlorocebus sabaeus
Summary of the method: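 Vero cells were exposed to compound, and cytotoxicity was reported as IC50 in µg/mL.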

[3] = Selectivity index, ratio of IC50 for African green monkey Vero cells to MIC>=90 for Mycobacterium tuberculosis H37Rv; assay type: toxicity; settings: read-out: Selectivity Index
Summary of the method: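 SI is Vero cell IC50 divided by MABA MIC against H37Rv, with MIC tested at 0.002 to 0.5 μg/mL.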

[4] = Half life in Sprague-Dawley rat at 10 mg/kg, po by LC-MS/MS analysis; assay type: ADME, organism-based; settings: in vivo
Summary of the method: (§1)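 Rats received a single dose of compound, either intravenously at 2.5 mg/kg or orally at 10 mg/kg, in separate arms. Plasma parameters were AUC0-∞ (h*µg/L), Cmax (µg/L), Tmax, T1/2 and MRT (h). Oral bioavailability F (%) was derived from the oral and intravenous arms.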

[5] = AUC (0 to infinity) in Sprague-Dawley rat at 10 mg/kg, po by LC-MS/MS analysis; assay type: ADME, organism-based; design: dose 10 mg/kg, route oral, time infinity; settings: in vivo; summary of the method: as §1
[6] = MRT (0 to infinity) in Sprague-Dawley rat at 10 mg/kg, po by LC-MS/MS analysis; assay type: ADME, organism-based; settings: in vivo; summary of the method: as §1
[7] = Cmax in Sprague-Dawley rat at 2.5 mg/kg, iv by LC-MS/MS analysis; assay type: ADME, organism-based; design: dose 2.5 mg/kg, route intravenous; settings: in vivo; summary of the method: as §1
[8] = MRT (0 to infinity) in Sprague-Dawley rat at 2.5 mg/kg, iv by LC-MS/MS analysis; assay type: ADME, organism-based; settings: in vivo; summary of the method: as §1
[9] = Cmax in Sprague-Dawley rat at 10 mg/kg, po by LC-MS/MS analysis; assay type: ADME, organism-based; design: dose 10 mg/kg, route oral; settings: in vivo; summary of the method: as §1
[10] = Tmax in Sprague-Dawley rat at 2.5 mg/kg, iv by LC-MS/MS analysis; assay type: ADME, organism-based; settings: in vivo; summary of the method: as §1
[11] = Oral bioavailability in Sprague-Dawley rat at 10 mg/kg by LC-MS/MS analysis; assay type: ADME, organism-based; settings: in vivo; summary of the method: as §1
[12] = Tmax in Sprague-Dawley rat at 10 mg/kg, po by LC-MS/MS analysis; assay type: ADME, organism-based; settings: in vivo; summary of the method: as §1
[13] = AUC (0 to infinity) in Sprague-Dawley rat at 2.5 mg/kg, iv by LC-MS/MS analysis; assay type: ADME, organism-based; design: dose 2.5 mg/kg, route intravenous, time infinity; settings: in vivo; summary of the method: as §1
[14] = Half life in Sprague-Dawley rat at 2.5 mg/kg, iv by LC-MS/MS analysis; assay type: ADME, organism-based; settings: in vivo; summary of the method: as §1

SMILES | MIC90 [1] [µg/mL] | IC50 [2] [µg/mL] | selectivity ratio [3] | other results
COc1ccn2nc(C)c(C(=O)NCc3nnc(-c4ccc(OC(F)(F)F)cc4)o3)c2c1 | > 5 |  |  | 
COc1ccn2nc(C)c(C(=O)NCc3ccc(-c4ccc(OC(F)(F)F)cc4)c(OC)c3)c2c1 |  | 11.8 (≈ 24.3 µM) | 1680 | 
COc1ccn2nc(C)c(C(=O)NCc3ncc(-c4ccc(OC(F)(F)F)cc4)[nH]3)c2c1 | > 5 |  |  | 
COc1ccn2nc(C)c(C(=O)NCc3ccc(-c4ccc(OC(F)(F)F)cc4)cc3C)c2c1 | 0.57 (≈ 1.21 µM) |  |  | 
COc1ccn2nc(C)c(C(=O)NCc3ccc(-c4ccc(OC(F)(F)F)cc4)cc3F)c2c1 |  | > 50 | > 7140 | 
COc1ccn2nc(C)c(C(=O)NCc3ccc(-c4ccc(OC(F)(F)F)cc4)c(C(F)(F)F)c3)c2c1 |  | 11.6 (≈ 22.2 µM) | 402 | 
COc1ccn2nc(C)c(C(=O)NCc3ccc(-c4ccc(OC(F)(F)F)cc4)cc3OC)c2c1 | 0.28 (≈ 0.577 µM) |  |  | 
COc1ccn2nc(C)c(C(=O)NCc3ccc(-c4ccc(OC(F)(F)F)cc4)s3)c2c1 |  | > 50 | > 25000 | 
COc1ccn2nc(C)c(C(=O)NCc3ccc(-c4ccc(OC(F)(F)F)cc4)nc3)c2c1 |  | 28.4 (≈ 62.2 µM) | 535 | 
COc1ccn2nc(C)c(C(=O)NCc3ncc(-c4ccc(OC(F)(F)F)cc4)o3)c2c1 | 1.96 (≈ 4.39 µM) |  |  | 
COc1ccn2nc(C)c(C(=O)NCc3cn(-c4ccc(OC(F)(F)F)cc4)nn3)c2c1 | > 5 |  |  | 
COc1ccn2nc(C)c(C(=O)NCc3cnc(-c4ccc(OC(F)(F)F)cc4)s3)c2c1 | 0.53 (≈ 1.15 µM) |  |  | 
COc1ccn2nc(C)c(C(=O)NCc3ccc(-c4ccc(OC(F)(F)F)cc4)cc3C(F)(F)F)c2c1 | > 5 |  |  | 
COc1ccn2nc(C)c(C(=O)NCc3ccc(-c4ccc(OC(F)(F)F)cc4)cn3)c2c1 |  | > 50 | > 25000 | half-life [4]: 5.1 h; AUC(0-inf) [5]: 15600 ng·h/mL; MRT inf [6]: 8.21 h; Cmax [7]: 4150 ng/mL; MRT inf [8]: 4.02 h; Cmax [9]: 1430 ng/mL; Tmax [10]: 4.8 min; bioavailability [11]: 41%; Tmax [12]: 4.67 h; AUC(0-inf) [13]: 9000 ng·h/mL; half-life [14]: 3.49 h
COc1ccn2nc(C)c(C(=O)NCc3ccc(-c4ccc(OC(F)(F)F)cc4)c(F)c3)c2c1 |  | > 50 | > 25000 | 
COc1ccn2nc(C)c(C(=O)NCc3ccc(-c4ccc(OC(F)(F)F)cc4)c(C)c3)c2c1 |  | 3.15 (≈ 6.71 µM) | 242 | 
COc1nc2ccc(Br)cc2cc1[C@@H](c1ccccc1)[C@@](O)(CCN(C)C)c1cccc2ccccc12 [BEDAQUILINE] | 0.02 to 0.03 (≈ 0.036 to 0.054 µM) | > 10 | > 500 | 
NNC(=O)c1ccncc1 [ISONIAZID] | 0.239 to 0.48 (≈ 1.74 to 3.5 µM) |  |  | 
CC(=O)NC[C@H]1CN(c2ccc(N3CCOCC3)c(F)c2)C(=O)O1 [LINEZOLID] | 1.25 to 3.27 (≈ 3.72 to 9.69 µM) |  |  | 
CO[C@H]1/C=C/O[C@@]2(C)Oc3c(C)c(O)c4c(O)c(c(/C=N/N5CCN(C)CC5)c(O)c4c3C2=O)NC(=O)/C(C)=C\C=C\[C@H](C)[C@H](O)[C@@H](C)[C@@H](O)[C@@H](C)[C@H](OC(C)=O)[C@@H]1C [RIFAMPIN] |  | > 100 | > 12500 | 
